This passage reports viability, differential viability (reversal) and inhibition results from PubChem BioAssay.

A short description of assay [1]: HUVEC growth inhibition – cell-based, human, primary screen (AID 575;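 active = viability at or below 30% in both replicate assays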;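 note: 100% = median of untreated cell wells with 0.1% DMSO on each plate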). The settings on record: HUVEC proliferation, CellTiter-Glo luminescence, 72 h; at 10 µM; stronger effect = lower value. The essentials: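 Timing: 72 h treatment at 37 °C; material: HUVEC primary cells; technique: CellTiter-Glo luminescence measuring cellular ATP; controls: vehicle and MePR control wells; measure: percent of median DMSO-control luminescence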
A general note: Cellular ATP, detected with luciferase, serves as a proxy for viable cell number.

Assay [2] is described as follows: H69AR cell proliferation blockers – human, duplicate replicates, primary screen (AID 580;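 active = viability at or under a set limit in both replicates, limit being median viability minus 3 SD, cut at about 48% in these data, passing the limit was not always enough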;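 note: 100% = mean luminescence of untreated wells and 0% = no signal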). The settings on record: H69AR lung tumor cells viability, ATP luminescence, 72 h; at 10 µM; stronger effect = lower value.
Assay [3] can be described thus: MRP1 drug-resistance reversers in H69AR cells – cell-based, doxorubicin co-treatment, pilot screen (AID 601;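 active = viability loss from added drug above about 55%, and viability with drug at most 40%, in both replicates, limit read from the data, passing the limit was not always enough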). The settings on record: CellTiter-Glo, 72 h, at 10 µM; for differential viability (reversal): stronger effect = higher value.
Assay [4] is described as follows: yeast transport mutant growth inhibition pilot in 384-well plates, post-Golgi transport modulator project (AID 636). The settings on record: absorbance 615 nm, about 18 h, stronger effect = higher value.
A short description of assay [5]: growth suppression of yeast trafficking mutant, preliminary HTS, modulators of trafficking downstream of Golgi apparatus project, 1536-format plate, OD 615 nm (AID 637; in the data active = inhibition above about 30%). The settings on record: yeast transport mutant growth, absorbance 615 nm, 18 h; stronger effect = higher value.
[6] abbreviates: H69AR cells + 2 uM doxorubicin, measured here: viability with 2 uM doxorubicin, stronger effect = lower value.
[7] abbreviates: H69AR cells, compound alone cytotoxicity.

Calls of active or inactive are those of the source. Cut-off read from the data, not from the text of the source, unless noted: active = inhibition above about 31%; inactive = the rest.

Regarding `O=C(CCCNS(=O)(=O)c1ccccc1)NCc1ccco1`, the viability (commonly a read-out of living cells in per cent, often relative to untreated cells) was 94.5% (inactive) in assay [1], 99.3% (inactive) in assay [2], 92.7% in assay [3] (setting [6]) and 99.3% in assay [3] (setting [7]). For the same molecule, in assay [3] (H69AR cells + 2 uM doxorubicin), the differential viability (reversal) was 6.58% (inactive). Moreover, the values for the inhibition in assay [4] and in assay [5] were -4.67% (inactive) and 1.9% (inactive), respectively.
Consider `O=C(Nc1nc(-c2ccc(S(=O)(=O)N3CCCC3)cc2)cs1)C1COc2ccccc2O1` (stereo not given), for which the viability in assay [1] was 79.1% (inactive); in assay [2], 90.3% (inactive); in assay [3] (setting [6]) it was 91.8%; in assay [3] (setting [7]), 90.3%. Moreover, the differential viability (reversal) in assay [3] (H69AR cells + 2 uM doxorubicin) was -1.52% (inactive). In addition, the figures for the inhibition in assay [4] and in assay [5] were -3.73% (inactive) and -6.83% (inactive), respectively.
Take `CC(C)c1nnc(NC(=O)CCC(=O)NCc2ccc3c(c2)OCO3)s1`: the viability in assay [1] was 103% (inactive); in assay [2], 97.7% (inactive); in assay [3] (setting [6]), 99.1%; in assay [3] (setting [7]) it was 97.7%. The differential viability (reversal) in assay [3] (H69AR cells + 2 uM doxorubicin) is -1.39% (inactive). The inhibition (commonly the change of the read-out against control, counted positive when it falls) in assay [4] was -5.2% (inactive); in assay [5] it was 2.86% (inactive).
Turning to `Cn1c(=O)c(=O)n(C)c2cc(S(=O)(=O)N3CCN(c4cccc(C(F)(F)F)c4)CC3)ccc21`, the viability in assay [1] was 73% (inactive); in assay [2], 93.3% (inactive); in assay [3] (setting [6]), 94.3%; in assay [3] (setting [7]), 93.3%. Also, the differential viability (reversal) in assay [3] (H69AR cells + 2 uM doxorubicin) was -1% (inactive). Moreover, the inhibition was 0.4% (inactive) in assay [4] and 3.02% (inactive) in assay [5].
As for `COc1cc(CN2CCC(C(=O)NC3CCCC3)CC2)ccc1O`, the viability in assay [1] was 109% (inactive); in assay [2] it was 94.7% (inactive); in assay [3] (setting [6]), 85.2%; in assay [3] (setting [7]), 94.7%. In addition, the differential viability (reversal) in assay [3] (H69AR cells + 2 uM doxorubicin) is 9.49% (inactive). Besides, the inhibition in assay [4] is -4% (inactive); in assay [5], 0.79% (inactive).
`CCCCNC(=O)c1cc(-c2ccc(F)cc2)on1`: the viability was 74.1% (inactive) in assay [1], 81.2% (inactive) in assay [2], 59.2% in assay [3] (setting [6]) and 81.2% in assay [3] (setting [7]). For the same molecule, in assay [3] (H69AR cells + 2 uM doxorubicin), the differential viability (reversal) was 21.9% (inactive). The inhibition in assay [4] is -2.5% (inactive); in assay [5] it was -1.11% (inactive).
For the molecule `CCCC1CCC(C(=O)Nn2c(C)nc3ccccc3c2=O)CC1` (stereo not given), the viability in assay [1] is 104% (inactive); in assay [2] it was 98.2% (inactive); in assay [3] (setting [6]) it was 83.3%; in assay [3] (setting [7]), 98.2%. Besides, the differential viability (reversal) in assay [3] (H69AR cells + 2 uM doxorubicin) is 14.9% (inactive). Moreover, the inhibition in assay [4] is -3.16% (inactive); in assay [5], 0.95% (inactive).
Regarding `CN(C)C(CNc1nnnn1-c1ccccc1)c1ccco1` (stereo not given), the viability in assay [1] was 79.2% (inactive); in assay [2], 77.4% (inactive); in assay [3] (setting [6]), 72.4%; in assay [3] (setting [7]), 77.4%. In assay [3] (H69AR cells + 2 uM doxorubicin), the differential viability (reversal) was 5% (inactive). Further, the inhibition is -3.77% (inactive) in assay [4] and 1.11% (inactive) in assay [5].
Turning to `CCOc1ccc(OCC)c(NC(=O)C2CCN(c3ncccn3)CC2)c1`, the viability was 105% (inactive) in assay [1], 86.1% (inactive) in assay [2], 98.5% in assay [3] (setting [6]) and 86.1% in assay [3] (setting [7]). For the same molecule, in assay [3] (H69AR cells + 2 uM doxorubicin), the differential viability (reversal) was -12.5% (inactive). The results for the inhibition in assay [4] and in assay [5] were -3.47% (inactive) and -2.06% (inactive), respectively.
For the molecule `CCOc1ccc(NC(=O)c2ccncc2)cc1`, the viability in assay [1] is 112% (inactive); in assay [2] it was 99.9% (inactive); in assay [3] (setting [6]), 88.5%; in assay [3] (setting [7]), 99.9%. In addition, the differential viability (reversal) in assay [3] (H69AR cells + 2 uM doxorubicin) is 11.4% (inactive). For the same molecule, the inhibition in assay [4] is -2.89% (inactive); in assay [5] it was -0.63% (inactive).
In the case of `CCN(CC)CCNC(=O)C1CCN(S(=O)(=O)N2CCCCC2)CC1`, the viability was 100% (inactive) in assay [1], 94.8% (inactive) in assay [2], 94.6% in assay [3] (setting [6]) and 94.8% in assay [3] (setting [7]). Further, the differential viability (reversal) in assay [3] (H69AR cells + 2 uM doxorubicin) was 0.23% (inactive). For the same molecule, the inhibition was -3.82% (inactive) in assay [4] and 0.32% (inactive) in assay [5].
With `CCc1ccc(NC(=O)CS(=O)CC(=O)NCC2OCCc3ccccc32)cc1` (stereo not given), the viability in assay [1] is 101% (inactive); in assay [2], 99.1% (inactive); in assay [3] (setting [6]) it was 95%; in assay [3] (setting [7]), 99.1%. For the same molecule, the differential viability (reversal) in assay [3] (H69AR cells + 2 uM doxorubicin) is 4.08% (inactive). Also, the inhibition is -0.93% (inactive) in assay [4] and 1.75% (inactive) in assay [5].
As for `CC(CN1CCCCC1)OC(=O)c1ccc(Cl)cc1Cl` (stereo not given), the viability in assay [1] was 96.7% (inactive); in assay [2], 92.9% (inactive); in assay [3] (setting [6]) it was 85.9%; in assay [3] (setting [7]), 92.9%. Besides, the differential viability (reversal) in assay [3] (H69AR cells + 2 uM doxorubicin) is 7.05% (inactive). Moreover, the inhibition in assay [4] is 0.53% (inactive); in assay [5] it was -3.65% (inactive).
Regarding `COc1ccccc1CN(Cc1nc2ccccc2c(=O)[nH]1)C(=O)Nc1ccccc1`, the viability in assay [1] was 89.4% (inactive); in assay [2], 86.6% (inactive); in assay [3] (setting [6]) it was 89.9%; in assay [3] (setting [7]), 86.6%. Also, in assay [3] (H69AR cells + 2 uM doxorubicin), the differential viability (reversal) is -3.29% (inactive). Besides, the inhibition in assay [4] was -4.61% (inactive); in assay [5] it was -4.13% (inactive).
For the molecule `CCCOc1ccc(S(=O)(=O)NCCCN2CCOCC2)c2ccccc12`, the viability in assay [1] was 83.2% (inactive); in assay [2] it was 90% (inactive); in assay [3] (setting [6]) it was 82.6%; in assay [3] (setting [7]), 90%. The differential viability (reversal) in assay [3] (H69AR cells + 2 uM doxorubicin) is 7.43% (inactive). Further, the inhibition in assay [4] was -6.13% (inactive); in assay [5], 4.6% (inactive).
`CN(C)c1oc(-c2ccccc2Cl)nc1C#N`: the viability is 56.5% (inactive) in assay [1], 94.9% (inactive) in assay [2], 78.1% in assay [3] (setting [6]) and 94.9% in assay [3] (setting [7]). In assay [3] (H69AR cells + 2 uM doxorubicin), the differential viability (reversal) was 16.8% (inactive). In addition, the inhibition was -3.33% (inactive) in assay [4] and 3.97% (inactive) in assay [5].
Consider `O=C(Nc1ccccc1C(=O)N1CCOCC1)C1CCC(=O)N1C1CCCC1` (stereo not given), for which the viability was 108% (inactive) in assay [1], 95% (inactive) in assay [2], 95.7% in assay [3] (setting [6]) and 95% in assay [3] (setting [7]). Also, the differential viability (reversal) in assay [3] (H69AR cells + 2 uM doxorubicin) was -0.755% (inactive). Also, the inhibition in assay [4] was -8.8% (inactive); in assay [5] it was -3.97% (inactive).
With `O=C(O)c1ccc(-n2nc(C(F)(F)F)c3c2-c2ccoc2CC3)cc1`, the viability in assay [1] was 70.8% (inactive); in assay [2], 97% (inactive); in assay [3] (setting [6]), 87.9%; in assay [3] (setting [7]) it was 97%. The differential viability (reversal) in assay [3] (H69AR cells + 2 uM doxorubicin) is 9.15% (inactive). The results for the inhibition in assay [4] and in assay [5] were 0.39% (inactive) and -1.43% (inactive), respectively.
In the case of `COc1ccc(C(=O)Nc2ccccc2C(=O)NCCN2CCOCC2)cc1`, the viability in assay [1] was 107% (inactive); in assay [2] it was 95.8% (inactive); in assay [3] (setting [6]) it was 92.8%; in assay [3] (setting [7]), 95.8%. Further, the differential viability (reversal) in assay [3] (H69AR cells + 2 uM doxorubicin) was 2.99% (inactive). The inhibition in assay [4] is 0% (inactive); in assay [5], -4.13% (inactive).
As to `CCOC(=O)CC(=O)c1cc(OC)c(OC)c(OC)c1`, the viability in assay [1] is 97.1% (inactive); in assay [2], 107% (inactive); in assay [3] (setting [6]), 95.6%; in assay [3] (setting [7]) it was 107%. Moreover, the differential viability (reversal) in assay [3] (H69AR cells + 2 uM doxorubicin) is 11.3% (inactive). The inhibition in assay [4] is -0.53% (inactive); in assay [5], -3.49% (inactive).
